In ChEMBL document CHEMBL1921744, “Lipophosphonoxins: new modular molecular structures with significant antibacterial properties” (J Med Chem, 2011):
≈ marks a conversion by molar mass, not a printed value. Calls of active or inactive are those of the source. The calls are words filed in the database; no cut-off is given here.

What was measured:
Staphylococcus aureus [1] = assay: Antibacterial activity against Staphylococcus aureus CCM 4223 after 24 to 48 hrs by microdilution method; type: functional
How it was run: (§1)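 Incubation 24/48 h at 37 °C. MIC read as the lowest concentration inhibiting growth. MBC determined by transferring 10 μL from wells onto blood agar, taken as the lowest concentration with no visible growth.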

Pseudomonas aeruginosa = assay: Antibacterial activity against Pseudomonas aeruginosa after 24 to 48 hrs by microdilution method; type: functional; how it was run: as §1
Escherichia coli [2] = assay: Antibacterial activity against permeabilized Escherichia coli DH5[alpha] assessed as cell killing at 10 uM; type: functional
How it was run: (§2)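 Competent (permeabilized) E. coli DH5α cells were mixed with 5 ng pUC18 (ampR) and serially diluted compound or buffer only. Steps: 30 min on ice, heat shock at 42 °C for 90 s, 5 min on ice, then LB without antibiotic for 1 h at 37 °C with shaking. Plated on LB agarose with ampicillin 100 μg/mL overnight at 37 °C. Colonies counted against the no-compound control.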

Escherichia coli [3] = assay: Antibacterial activity against Escherichia coli after 24 to 48 hrs by microdilution method; type: functional; how it was run: as §1
Staphylococcus aureus [4] = assay: Antibacterial activity against methicillin-resistant Staphylococcus aureus 4591 after 24 to 48 hrs by microdilution method; type: functional
How it was run: (§3)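 Broth microdilution MIC on clinical isolates from Teaching Hospital Olomouc, stored at −80 °C. Compounds were serially diluted in brain heart infusion broth over 200–1.56 μg/mL (sometimes extended to 0.78 μg/mL), with an inoculum of 10⁵⁻⁶ CFU/ml per well. Plates were incubated at 37 °C and read at 24/48 h. MIC was taken as the lowest concentration inhibiting growth.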

[5] = Cytotoxicity against human Erythroid progenitor cells assessed as maximum safe concentration after 48 hrs by CellTiter-blue assay; type: cell-based; conditions: read-out: Activity
How it was run: (§4)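 Normal human erythroid progenitor cells, expanded from umbilical cord blood, plated at 25000 cells/well immediately before compound addition (added as a 5× predilution in culture medium). Viability by CellTiter-Blue fluorescence 48 h after addition, normalized to untreated cells set as 100%.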

Enterococcus faecium [6] = assay: Antibacterial activity against vancomycin-resistant Enterococcus faecium VanA419/ana after 24 to 48 hrs by microdilution method; type: functional; how it was run: as §3
[7] = system: Staphylococcus epidermidis; assay: Antibacterial activity against methicillin-resistant Staphylococcus epidermidis 8700/B after 24 to 48 hrs by microdilution method; type: functional; how it was run: as §3
Enterococcus faecalis [8] = assay: Antibacterial activity against Enterococcus faecalis CCM 4224 after 24 to 48 hrs by microdilution method; type: functional; how it was run: as §1
Bacillus subtilis [9] = assay: Antibacterial activity against Bacillus subtilis after 24 to 48 hrs by microdilution method; type: functional; how it was run: as §1
[10] = Induction of apoptosis in human Erythroid progenitor cells assessed as caspase 3/7 activation after 4 hrs by Caspase-Glo 3/7 assay
How it was run: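 Cord-blood-derived human erythroid progenitor cells plated at 25000 cells/well and exposed to compound prediluted in medium. Caspase 3/7 activation read by Caspase-Glo 3/7 luminescence 4 h after addition, normalized to untreated control cells set as 100%.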

[11] = system: Staphylococcus haemolyticus; assay: Antibacterial activity against fluoroquinolone-resistant Staphylococcus haemolyticus 16568 after 24 to 48 hrs by microdilution method; type: functional; how it was run: as §3
[12] = Cytotoxicity against human Erythroid progenitor cells assessed as cell viability after 48 hrs by CellTiter-blue assay; type: cell-based; how it was run: as §4
Streptococcus agalactiae = assay: Antibacterial activity against Streptococcus agalactiae after 24 to 48 hrs by microdilution method; type: functional; how it was run: as §1
Escherichia coli [13] = assay: Antibacterial activity against permeabilized Escherichia coli DH5[alpha] assessed as log reduction of colony forming unit at 10 uM; type: functional, organism-based; how it was run: as §2
Bacillus subtilis [14] = assay: Inhibition of Bacillus subtilis RNA polymerase using [alpha-32P]-UTP at 1 mM pretreated for 5 mins measured after 15 mins by electrophoresis analysis
How it was run: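 Reconstituted B. subtilis RNAP σA holoenzyme (6 nM) with supercoiled pLK7 template carrying the rrnB P1 promoter (4 ng/μL). Nucleotides: ATP/CTP/GTP 200 μM, UTP 10 μM plus 2 μM [α-³²P]-UTP. Compound at 1 mM; 5 min preincubation at 30 °C, started with RNAP, stopped after 15 min with formamide/EDTA.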

Escherichia coli [15] = assay: Antibacterial activity against permeabilized Escherichia coli DH5[alpha] assessed as log reduction of colony forming unit at 1 mM; type: functional, organism-based; how it was run: as §2
Enterococcus faecium [16] = assay: Antibacterial activity against Enterococcus faecium ATCC 19434; type: functional; how it was run: as §1
Staphylococcus aureus [17] = assay: Antibacterial activity against methicillin-resistant Staphylococcus aureus SR3637; type: functional
Staphylococcus aureus [18] = assay: Antibacterial activity against methicillin-sensitive Staphylococcus aureus ATCC 29213; type: functional; how it was run: as §1
Enterococcus faecalis [19] = assay: Antibacterial activity against vancomycin-resistant Enterococcus faecalis SR7914; type: functional
Enterococcus faecium [20] = assay: Antibacterial activity against vancomycin-resistant Enterococcus faecium SR7917; type: functional
Enterococcus faecalis [21] = assay: Antibacterial activity against Enterococcus faecalis ATCC 29212; type: functional
Escherichia coli [22] = assay: Antibacterial activity against permeabilized Escherichia coli DH5[alpha] assessed as cell killing at 25 uM; type: functional; how it was run: as §2
Bacillus subtilis [23] = conditions: at 0.2 mM

Row | Molecule | MIC (Pseudomonas aeruginosa) | MIC (Escherichia coli [3]) | MNTC at 48 h [5] | MIC (Enterococcus faecium [6]) | MIC [7] | MIC (Enterococcus faecalis [8]) | MIC (Bacillus subtilis [9]) | Activity [10] | IC50 [12] | MIC (Streptococcus agalactiae) | other results
1 | CCCCCCCCCCCCCCCCOP(=O)(CCN1C[C@@H](O)[C@H](O)C1)OC[C@H]1O[C@@H](n2ccc(=O)[nH]c2=O)[C@H](O)[C@@H]1O (mixture of isomers) [listing 1 of 2 here] | > 200 mg/L | > 200 mg/L | 31.2 µg/mL | 3.13 mg/L | 3.13 mg/L | 6.25 mg/L | 3.13 mg/L | Non-toxic | 56 mg/L | 1.56 mg/L | MIC (Staphylococcus aureus [1]): 6.25 mg/L; Activity (Escherichia coli [2]): 90%; MIC (Staphylococcus aureus [4]): 12.5 mg/L; MIC [11]: 12.5 mg/L
2 | CCCCCCCCCCCCCCCCCCOP(=O)(CCN1C[C@@H](O)[C@H](O)C1)OC[C@H]1O[C@@H](n2ccc(=O)[nH]c2=O)[C@H](O)[C@@H]1O (some centres undefined) | > 200 mg/L | > 200 mg/L | 15.6 µg/mL | 6.25 mg/L (≈ 9.06 µM) | 6.25 mg/L (≈ 9.06 µM) | 6.25 mg/L (≈ 9.06 µM) | 6.25 mg/L (≈ 9.06 µM) | Non-toxic | 36 mg/L (≈ 52.2 µM) | 3.13 mg/L (≈ 4.54 µM) | MIC (Staphylococcus aureus [1]): 12.5 mg/L (≈ 18.1 µM); MIC (Staphylococcus aureus [4]): 200 mg/L (≈ 290 µM)
3 | CCCCCCCCCCCCCCCCOCCCOP(=O)(CCN1C[C@@H](O)[C@H](O)C1)OC[C@H]1O[C@@H](n2ccc(=O)[nH]c2=O)[C@H](O)[C@@H]1O (some centres undefined) | > 200 mg/L | > 200 mg/L | 62.5 µg/mL | 6.25 mg/L (≈ 8.68 µM) | 3.13 mg/L (≈ 4.35 µM) | 12.5 mg/L (≈ 17.4 µM) | 6.25 mg/L (≈ 8.68 µM) | Non-toxic | 91 mg/L (≈ 126 µM) | 3.13 mg/L (≈ 4.35 µM) | Activity (Escherichia coli [2]): 90%; Activity (Escherichia coli [13]): Active; inhibition (Bacillus subtilis [14]): inactive
4 | O=c1ccn([C@@H]2O[C@H](COP(=O)(O)CCN3C[C@@H](O)[C@H](O)C3)[C@@H](O)[C@H]2O)c(=O)[nH]1 |  |  |  |  |  |  |  |  |  |  | Activity (Escherichia coli [15]): inactive
5 | CCCCCCCCCCCCCCC[C@@H](NC[C@@H](NC(=O)N[C@H](C(=O)O)C(C)C)[C@@H]1CCNC(=N)N1)C(=O)NCCCN[C@H](C(=O)O)[C@H](O[C@@H]1O[C@H](CN)[C@@H](O)[C@H]1O)[C@H]1O[C@@H](n2ccc(=O)[nH]c2=O)[C@H](O)[C@@H]1O |  |  |  |  |  |  |  |  |  |  | MIC (Enterococcus faecium [16]): 0.5 mg/L (≈ 0.473 µM); MIC (Staphylococcus aureus [17]): 4 mg/L (≈ 3.79 µM); MIC (Staphylococcus aureus [18]): 2 mg/L (≈ 1.89 µM); MIC (Enterococcus faecalis [19]): 4 mg/L (≈ 3.79 µM); MIC (Enterococcus faecium [20]): 0.25 mg/L (≈ 0.237 µM); MIC (Enterococcus faecalis [21]): 2 mg/L (≈ 1.89 µM)
6 | CCCCCCCCCCCCCCOP(=O)(CCN1C[C@@H](O)[C@H](O)C1)OC[C@H]1O[C@@H](n2ccc(=O)[nH]c2=O)[C@H](O)[C@@H]1O (some centres undefined) | > 200 mg/L | > 200 mg/L | 31.2 µg/mL | 12.5 mg/L (≈ 19.7 µM) | 12.5 mg/L (≈ 19.7 µM) | 12.5 mg/L (≈ 19.7 µM) | 6.25 mg/L (≈ 9.86 µM) | Non-toxic | 58 mg/L (≈ 91.5 µM) | 6.25 mg/L (≈ 9.86 µM) | MIC (Staphylococcus aureus [1]): 12.5 mg/L (≈ 19.7 µM); MIC (Staphylococcus aureus [4]): 25 mg/L (≈ 39.4 µM); MIC [11]: 12.5 mg/L (≈ 19.7 µM)
7 | CCCCCCCCCCCCCCCCOCCCOP(=O)(CCN1C[C@@H](O)[C@@H](O)[C@@H](O)C1)OC[C@H]1O[C@@H](n2ccc(=O)[nH]c2=O)[C@H](O)[C@@H]1O (some centres undefined) | > 200 mg/L | > 200 mg/L | 62.5 µg/mL |  |  |  |  | Non-toxic | 149 mg/L (≈ 199 µM) | 12.5 mg/L (≈ 16.7 µM) | inhibition (Bacillus subtilis [14]): inactive
8 | CCCCCCCCCCCCCCCCCCCCOP(=O)(CCN1C[C@@H](O)[C@H](O)C1)OC[C@H]1O[C@@H](n2ccc(=O)[nH]c2=O)[C@H](O)[C@@H]1O (some centres undefined) | > 200 mg/L | > 200 mg/L | 15.6 µg/mL |  |  | 100 mg/L (≈ 139 µM) |  | Non-toxic | 31 mg/L (≈ 43.2 µM) | 6.25 mg/L (≈ 8.71 µM) | Activity (Escherichia coli [22]): 90%; Activity (Escherichia coli [13]): Active
9 | Cetyltrimethylammonium bromide |  |  |  |  |  |  |  |  |  |  | inhibition (Bacillus subtilis [23]): Active
10 | CCCCCCCCCCCCCCC[C@H](NC[C@@H](NC(=O)N[C@H](C(=O)O)C(C)C)[C@@H]1CCNC(=N)N1)C(=O)NCCCN[C@H](C(=O)O)[C@H](O[C@@H]1O[C@H](CN)[C@@H](O)[C@H]1O)[C@H]1O[C@@H](n2ccc(=O)[nH]c2=O)[C@H](O)[C@@H]1O |  |  |  |  |  |  |  |  |  |  | MIC (Enterococcus faecium [16]): 4 mg/L (≈ 3.79 µM); MIC (Staphylococcus aureus [17]): 4 mg/L (≈ 3.79 µM); MIC (Staphylococcus aureus [18]): 2 mg/L (≈ 1.89 µM); MIC (Enterococcus faecalis [19]): 4 mg/L (≈ 3.79 µM); MIC (Enterococcus faecium [20]): 2 mg/L (≈ 1.89 µM); MIC (Enterococcus faecalis [21]): 4 mg/L (≈ 3.79 µM)
11 | CCCCCCCCCCCCCCCCOCCCOP(=O)(CCN1C[C@H](O)[C@@H](O)C1)OC[C@H]1O[C@@H](n2ccc(=O)[nH]c2=O)[C@H](O)[C@@H]1O (some centres undefined) | > 200 mg/L | > 200 mg/L | 31.2 µg/mL | 6.25 mg/L (≈ 8.68 µM) | 6.25 mg/L (≈ 8.68 µM) | 12.5 mg/L (≈ 17.4 µM) | 6.25 mg/L (≈ 8.68 µM) | Non-toxic | 47 mg/L (≈ 65.3 µM) | 6.25 mg/L (≈ 8.68 µM) | inhibition (Bacillus subtilis [14]): inactive
12 | CCCCCCCCCCCCCCCCOP(=O)(CCN1C[C@@H](O)[C@H](O)C1)OC[C@H]1O[C@@H](n2ccc(=O)[nH]c2=O)[C@H](O)[C@@H]1O (mixture of isomers) [listing 2 of 2 here] |  |  |  |  |  |  |  |  |  |  | Activity (Escherichia coli [13]): Active
13 | CC(C)C[C@@H](NC[C@@H](NC(=O)N[C@H](C(=O)O)C(C)C)[C@@H]1CCNC(=N)N1)C(=O)NCCCN[C@H](C(=O)O)[C@H](O[C@@H]1O[C@H](CN)[C@@H](O)[C@H]1O)[C@H]1O[C@@H](n2ccc(=O)[nH]c2=O)[C@H](O)[C@@H]1O |  |  |  |  |  |  |  |  |  |  | MIC (Enterococcus faecium [16]): > 64 mg/L; MIC (Staphylococcus aureus [17]): > 64 mg/L; MIC (Staphylococcus aureus [18]): > 64 mg/L; MIC (Enterococcus faecalis [19]): > 64 mg/L; MIC (Enterococcus faecium [20]): > 64 mg/L; MIC (Enterococcus faecalis [21]): > 64 mg/L
14 | CCCCCCCCCCCCCCCCOCCCOP(=O)(CCN1C[C@H](O)C[C@@H](O)C1)OC[C@H]1O[C@@H](n2ccc(=O)[nH]c2=O)[C@H](O)[C@@H]1O (some centres undefined) | > 200 mg/L | > 200 mg/L | 31.2 µg/mL |  |  | 200 mg/L (≈ 273 µM) | 100 mg/L (≈ 136 µM) | Non-toxic | 53 mg/L (≈ 72.2 µM) | 6.25 mg/L (≈ 8.52 µM) | inhibition (Bacillus subtilis [14]): inactive
